Experiments:
[1] = target: T1, Cathepsin K (Homo sapiens, UniProt P43235); assay: Inhibition of human recombinant cathepsin K by fluorescence assay
T1 sequence (P43235 whole entry): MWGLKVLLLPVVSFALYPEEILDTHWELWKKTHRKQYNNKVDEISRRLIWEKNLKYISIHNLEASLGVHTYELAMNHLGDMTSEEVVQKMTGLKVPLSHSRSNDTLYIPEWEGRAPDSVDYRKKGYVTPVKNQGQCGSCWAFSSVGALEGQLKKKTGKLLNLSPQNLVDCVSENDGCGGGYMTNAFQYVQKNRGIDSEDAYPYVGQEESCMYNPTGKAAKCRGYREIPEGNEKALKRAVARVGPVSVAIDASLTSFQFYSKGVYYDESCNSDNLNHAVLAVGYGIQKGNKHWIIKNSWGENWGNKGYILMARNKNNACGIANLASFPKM
How it was run: (§1)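 Recombinant human enzymes in a fluorescence assay; substrate Z-Phe-Arg-MCA for cathepsins K and L, Z-Leu-Leu-Arg-MCA for cathepsin S. Means of two experiments, each run in duplicate; individual points within a 2-fold range of each other.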

[2] = target: Cathepsin S (Homo sapiens, UniProt P25774); assay: Inhibition of human recombinant cathepsin S by fluorescence assay; how it was run: as §1
Sequence of Cathepsin S (Homo sapiens, UniProt P25774) (P25774 whole entry): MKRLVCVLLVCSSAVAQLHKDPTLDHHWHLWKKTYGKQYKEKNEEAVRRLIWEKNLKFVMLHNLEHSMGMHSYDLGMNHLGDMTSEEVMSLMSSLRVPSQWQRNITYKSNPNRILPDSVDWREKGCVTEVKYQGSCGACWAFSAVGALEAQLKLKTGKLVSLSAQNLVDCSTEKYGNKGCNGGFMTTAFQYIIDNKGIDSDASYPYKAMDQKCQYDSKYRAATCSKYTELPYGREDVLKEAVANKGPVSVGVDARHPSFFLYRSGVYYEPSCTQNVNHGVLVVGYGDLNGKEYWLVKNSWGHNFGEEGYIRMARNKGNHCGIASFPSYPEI

[3] = target: Procathepsin L (Homo sapiens, UniProt P07711); assay: Inhibition of human recombinant cathepsin L by fluorescence assay; how it was run: as §1
Sequence of Procathepsin L (Homo sapiens, UniProt P07711) (P07711 whole entry): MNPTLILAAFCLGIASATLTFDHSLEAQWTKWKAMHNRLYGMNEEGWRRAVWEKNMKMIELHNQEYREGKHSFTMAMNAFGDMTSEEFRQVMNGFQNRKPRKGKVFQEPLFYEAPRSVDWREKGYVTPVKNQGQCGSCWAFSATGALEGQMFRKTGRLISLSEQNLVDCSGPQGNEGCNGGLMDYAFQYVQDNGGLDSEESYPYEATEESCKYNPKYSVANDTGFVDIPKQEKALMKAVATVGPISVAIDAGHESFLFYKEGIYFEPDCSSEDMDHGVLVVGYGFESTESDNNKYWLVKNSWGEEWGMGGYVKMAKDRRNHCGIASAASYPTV

[4] = species on record: Rattus norvegicus; assay: Selectivity for rat cathepsin S glycine 137 mutant over rat cathepsin K
How it was run: (§2)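 Recombinant rat cathepsins in a fluorescence assay with MCA substrates: Z-Leu-Leu-Arg-MCA for cathepsin S (137Gly form), Z-Phe-Arg-MCA for K and L, and Z-Arg-Arg-MCA for B. IC50 values were taken as means ± SD of three experiments, and selectivity was compared from the IC50 values against the S enzyme and each other cathepsin.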

[5] = target: Cathepsin S (Mus musculus) (UniProt O70370); assay: Inhibition of cathepsin S-mediated proteolytic cleavage of MHC2 associated invariant chain in mouse splenocytes assessed as induction of accumulation of lip10; format: cell-based
[6] = target: Cytochrome P450 3A4 (Homo sapiens, UniProt P08684); assay: Inhibition of CYP3A4 at 10 uM; format: ADME
Sequence of Cytochrome P450 3A4 (P08684 whole entry): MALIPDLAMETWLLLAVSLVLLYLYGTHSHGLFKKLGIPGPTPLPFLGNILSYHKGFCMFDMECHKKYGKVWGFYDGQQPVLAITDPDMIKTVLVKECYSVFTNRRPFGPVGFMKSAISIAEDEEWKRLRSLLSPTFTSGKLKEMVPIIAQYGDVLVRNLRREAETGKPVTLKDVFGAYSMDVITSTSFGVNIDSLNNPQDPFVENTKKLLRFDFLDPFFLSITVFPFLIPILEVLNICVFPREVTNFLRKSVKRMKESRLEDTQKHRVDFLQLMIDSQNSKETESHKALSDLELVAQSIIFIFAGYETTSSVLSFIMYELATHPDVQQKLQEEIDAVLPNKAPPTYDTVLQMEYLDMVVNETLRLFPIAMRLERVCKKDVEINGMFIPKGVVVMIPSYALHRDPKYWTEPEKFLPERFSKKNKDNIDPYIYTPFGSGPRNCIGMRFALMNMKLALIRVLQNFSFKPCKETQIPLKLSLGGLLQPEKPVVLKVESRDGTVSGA
How it was run: (§3)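 Tested against a panel of cytochrome P450 enzymes at a maximum concentration of 10 µM.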

[7] = target: Cytochrome P450 2C9 (Homo sapiens, UniProt P11712); assay: Inhibition of CYP2C9 at 10 uM; format: ADME; how it was run: as §3
Sequence of Cytochrome P450 2C9 (P11712 whole entry): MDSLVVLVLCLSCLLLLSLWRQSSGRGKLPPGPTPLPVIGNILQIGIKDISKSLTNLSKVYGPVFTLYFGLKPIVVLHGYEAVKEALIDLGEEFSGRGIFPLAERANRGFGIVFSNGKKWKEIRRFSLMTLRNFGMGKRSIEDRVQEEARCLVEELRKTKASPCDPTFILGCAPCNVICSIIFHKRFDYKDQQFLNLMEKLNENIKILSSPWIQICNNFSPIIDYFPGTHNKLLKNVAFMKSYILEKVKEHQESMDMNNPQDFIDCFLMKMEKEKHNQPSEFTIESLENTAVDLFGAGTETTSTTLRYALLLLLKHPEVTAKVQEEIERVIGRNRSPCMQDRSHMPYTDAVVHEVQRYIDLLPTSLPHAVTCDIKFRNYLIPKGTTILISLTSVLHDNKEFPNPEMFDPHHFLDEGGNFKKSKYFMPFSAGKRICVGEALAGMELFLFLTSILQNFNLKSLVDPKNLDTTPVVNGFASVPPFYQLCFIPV

[8] = Inhibition of rat cathepsin S cysteine 137 mutant by fluorescence assay
How it was run: (§4)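 Recombinant rat cathepsins K, L, S (137Gly and 137Cys forms) and mouse cathepsin S in a fluorescence assay. Substrates: Z-Phe-Arg-MCA for K and L, Z-Leu-Leu-Arg-MCA for S. IC50 reported as means ± SD of three experiments.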

[9] = target: Cathepsin S (Mus musculus, UniProt O70370); assay: Inhibition of mouse cathepsin S by fluorescence assay; how it was run: as §4
[10] = target: Cytochrome P450 2C19 (Homo sapiens, UniProt P33261); assay: Inhibition of CYP2C19 at 10 uM; format: ADME; how it was run: as §3
Sequence of Cytochrome P450 2C19 (P33261 whole entry): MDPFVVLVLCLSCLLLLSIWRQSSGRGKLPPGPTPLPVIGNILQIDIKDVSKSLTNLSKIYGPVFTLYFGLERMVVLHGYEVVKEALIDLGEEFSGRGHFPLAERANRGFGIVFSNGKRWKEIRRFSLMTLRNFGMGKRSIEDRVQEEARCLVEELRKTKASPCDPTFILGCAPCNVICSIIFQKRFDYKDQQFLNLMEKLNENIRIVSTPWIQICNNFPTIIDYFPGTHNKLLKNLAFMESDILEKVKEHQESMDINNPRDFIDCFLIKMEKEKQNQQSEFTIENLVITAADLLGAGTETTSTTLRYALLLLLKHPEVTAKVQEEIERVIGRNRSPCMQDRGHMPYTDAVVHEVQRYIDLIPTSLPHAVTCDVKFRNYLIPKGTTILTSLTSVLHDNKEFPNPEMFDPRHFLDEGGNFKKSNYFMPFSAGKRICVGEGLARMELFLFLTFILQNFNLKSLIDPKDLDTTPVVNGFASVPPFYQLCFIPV

[11] = target: T2, Cathepsin K (Rattus norvegicus, UniProt O35186); assay: Inhibition of rat cathepsin K by fluorescence assay; how it was run: as §4
T2 sequence (O35186 whole entry): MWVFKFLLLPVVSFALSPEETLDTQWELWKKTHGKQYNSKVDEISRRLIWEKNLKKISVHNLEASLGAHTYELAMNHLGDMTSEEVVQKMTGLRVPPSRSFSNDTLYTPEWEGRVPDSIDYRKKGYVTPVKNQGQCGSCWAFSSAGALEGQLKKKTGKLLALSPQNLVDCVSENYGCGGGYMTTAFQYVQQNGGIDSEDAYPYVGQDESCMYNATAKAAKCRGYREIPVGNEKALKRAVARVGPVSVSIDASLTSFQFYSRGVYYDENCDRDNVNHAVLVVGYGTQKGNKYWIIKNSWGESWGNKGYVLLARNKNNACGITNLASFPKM

[12] = system: Rattus norvegicus; assay: Reversal of neuropathic mechanical hyperalgesia in Wistar rat sciatic nerve ligation model with cathepsin S glycine 137 mutation at 100 mg/kg, po; format: functional
How it was run: (§5)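 Partial sciatic nerve ligation in Wistar rats genotyped as 137Gly cathepsin S, with established mechanical hyperalgesia. Oral dosing in 0.5% methylcellulose/water; repeat regimen twice daily for 5 days, paw withdrawal thresholds 3 h post-dose. 6 animals/group; % reversal of hyperalgesia, mean ± SEM; ANOVA with Tukey's HSD versus vehicle.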

[13] = Terminal elimination half life in Sprague-Dawley rat at 1 mg/kg, iv by LC/MS analysis; format: ADME, organism-based; parameters: dose 1 mg/kg, route intravenous; settings: in vivo
How it was run: (§6)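 Male Sprague-Dawley rats dosed orally at 3 mg/kg as a suspension and intravenously at 1 mg/kg as a bolus. Plasma levels quantified by LC/MS. Oral AUC and Cmax dose-normalized to 1 mg/kg. Means ± SD of three individual experiments.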

[14] = Bioavailability in Sprague-Dawley rat at 1 mg/kg, iv and 3 mg/kg, po by LC/MS analysis; format: ADME, organism-based; settings: in vivo; how it was run: as §6
[15] = target: T3, Cytochrome P450 1A2 (Homo sapiens, UniProt P05177); assay: Inhibition of CYP1A2 at 10 uM; format: ADME; how it was run: as §3
T3 sequence (P05177 whole entry): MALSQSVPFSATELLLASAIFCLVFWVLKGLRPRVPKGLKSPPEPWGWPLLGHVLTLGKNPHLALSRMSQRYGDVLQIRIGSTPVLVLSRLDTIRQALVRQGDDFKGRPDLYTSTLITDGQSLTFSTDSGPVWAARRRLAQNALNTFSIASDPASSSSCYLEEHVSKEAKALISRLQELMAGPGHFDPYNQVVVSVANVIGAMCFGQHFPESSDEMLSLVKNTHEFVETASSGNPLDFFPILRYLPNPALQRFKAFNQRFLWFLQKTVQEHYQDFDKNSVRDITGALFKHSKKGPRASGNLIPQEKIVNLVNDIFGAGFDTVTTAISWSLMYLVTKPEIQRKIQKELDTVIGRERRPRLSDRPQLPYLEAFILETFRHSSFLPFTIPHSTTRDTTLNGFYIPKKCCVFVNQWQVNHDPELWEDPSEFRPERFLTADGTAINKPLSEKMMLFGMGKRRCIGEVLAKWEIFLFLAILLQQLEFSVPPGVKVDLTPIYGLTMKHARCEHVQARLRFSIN

[16] = species on record: Rattus norvegicus; assay: Selectivity for rat cathepsin S glycine 137 mutant over rat cathepsin L; how it was run: as §2
[17] = Genotoxicity in liver S9 fraction by Ames test; format: toxicity, subcellular
How it was run: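 Standard Ames test run with liver S9 enzyme.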

[18] = Volume of distribution in Sprague-Dawley rat at 1 mg/kg, iv and 3 mg/kg, po by LC/MS analysis; format: ADME, organism-based; settings: in vivo; how it was run: as §6
[19] = target: Cytochrome P450 2D6 (Homo sapiens, UniProt P10635); assay: Inhibition of CYP2D6 at 10 uM; format: ADME; how it was run: as §3
Sequence of Cytochrome P450 2D6 (P10635 whole entry): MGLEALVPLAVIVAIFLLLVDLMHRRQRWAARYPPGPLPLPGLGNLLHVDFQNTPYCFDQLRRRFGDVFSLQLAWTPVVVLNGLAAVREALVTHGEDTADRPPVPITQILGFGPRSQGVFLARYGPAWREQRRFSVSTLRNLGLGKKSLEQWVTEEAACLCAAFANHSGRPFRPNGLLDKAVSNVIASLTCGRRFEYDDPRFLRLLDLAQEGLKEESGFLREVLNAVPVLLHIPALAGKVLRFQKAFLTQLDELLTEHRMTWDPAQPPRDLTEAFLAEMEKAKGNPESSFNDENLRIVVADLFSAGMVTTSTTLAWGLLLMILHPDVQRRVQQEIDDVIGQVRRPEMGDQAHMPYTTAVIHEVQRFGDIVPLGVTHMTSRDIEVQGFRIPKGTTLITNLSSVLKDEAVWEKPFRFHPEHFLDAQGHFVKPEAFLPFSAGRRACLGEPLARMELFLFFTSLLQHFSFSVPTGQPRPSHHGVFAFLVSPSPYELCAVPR

[20] = Inhibition of rat cathepsin S glycine 137 mutant by fluorescence assay; how it was run: as §4
[21] = Cmax in Sprague-Dawley rat at 3 mg/kg, po by LC/MS analysis; format: ADME, organism-based; parameters: dose 3 mg/kg, route oral; settings: in vivo; how it was run: as §6
[22] = system: Rattus norvegicus; assay: Reversal of neuropathic mechanical hyperalgesia in Wistar rat sciatic nerve ligation model assessed as paw withdrawal threshold at 30 mg/kg, po administered twice daily for 5 days after 3 hrs; format: functional; how it was run: as §5
[23] = species on record: Rattus norvegicus; assay: Selectivity for rat cathepsin S glycine 137 mutant over rat cathepsin B; how it was run: as §2
[24] = target: T4, Procathepsin L (Rattus norvegicus, UniProt P07154); assay: Inhibition of rat cathepsin L by fluorescence assay; how it was run: as §4
T4 sequence (P07154 whole entry): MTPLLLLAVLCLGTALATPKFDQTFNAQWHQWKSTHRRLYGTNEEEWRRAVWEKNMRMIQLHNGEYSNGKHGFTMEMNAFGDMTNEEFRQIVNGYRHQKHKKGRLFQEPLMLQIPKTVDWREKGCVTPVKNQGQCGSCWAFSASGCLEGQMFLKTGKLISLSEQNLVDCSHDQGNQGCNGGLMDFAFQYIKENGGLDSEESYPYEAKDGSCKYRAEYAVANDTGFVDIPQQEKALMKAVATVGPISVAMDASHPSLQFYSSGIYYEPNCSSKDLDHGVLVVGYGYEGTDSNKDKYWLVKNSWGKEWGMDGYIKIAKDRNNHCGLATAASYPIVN

[25] = Plasma clearance in Sprague-Dawley rat at 1 mg/kg, iv and 3 mg/kg, po by LC/MS analysis; format: ADME, organism-based; how it was run: as §6

For CC(=O)N1CCN(c2ccc(OCc3cc4cnc(C#N)nc4n3CCc3ccc(Cl)cc3)cc2)CC1, the IC50 [1] was > 1000 nM, the IC50 [2] was 17 nM and the IC50 [3] was > 1000 nM.

With CC(=O)N1CCN(c2ccc(OCc3cc4cnc(C#N)nc4n3CCC3CCCC3)cc2)CC1 the IC50 [1] was 79 nM, the IC50 [2] was 5 nM and the IC50 [3] was 2300 nM.

With CC(=O)N1CCN(c2ccc(OCc3cc4cnc(C#N)nc4n3CCC3CCCCCC3)cc2)CC1 the IC50 [1] was > 2000 nM, the IC50 [2] was 50 nM and the IC50 [3] was > 2000 nM.

With CC(=O)N1CCN(c2ccc(OCc3cc4cnc(C#N)nc4n3CCC3CCCCC3)c(F)c2)CC1 the Activity [4] was > 100, the Activity [5] was “Dose-dependent effect” and the Activity [6] was “Not Active”. For the same molecule, the Activity [7] was “Not Active”, the IC50 [8] was > 10000 nM and the IC50 [9] was 14 nM. For the same molecule, the IC50 [1] was 5900 nM, the Activity [10] was “Not Active” and the IC50 [11] was > 10000 nM. For the same molecule, the Activity [12] was 54%, the half-life [13] was 1.7 h and the bioavailability [14] was 24%. For the same molecule, the Activity [15] was “Not Active”, the Activity [16] was > 100 and the Activity [17] was “Non-toxic”. The Vd [18] was 5.7 L/kg, the Activity [19] was “Not Active” and the IC50 [20] was 12 nM. For the same molecule, the Cmax [21] was 30 nM, the Activity [22] was 63% and the IC50 [2] was 18 nM. For the same molecule, the Activity [23] was > 100, the IC50 [24] was > 10000 nM and the clearance [25] was 45 mL/min/kg. For the same molecule, the IC50 [3] was 6800 nM.

From ChEMBL document CHEMBL1140079, “Discovery of orally bioavailable cathepsin S inhibitors for the reversal of neuropathic pain” (J Med Chem, 2008)
